Reference: ChEMBL document CHEMBL1275484, “Rifampin and rifaximin resistance in clinical isolates of Clostridium difficile” (Antimicrob Agents Chemother, 2008)
Converted amounts (≈) assume the structure as drawn.

What was measured:
Format in all cases: functional
Clostridioides difficile [1] = experiment: Antimicrobial activity against Clostridium difficile isolate 7 by agar dilution method
Outline: (§1)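 CLSI reference agar dilution for anaerobes, with endpoints read per guideline M11-A7. Rifaximin was dissolved in methanol, diluted in 0.1 M phosphate buffer pH 7.4 with 0.45% SDS, and tested at 0.0009–256 μg/ml. Rifampin was dissolved in methanol, diluted in water, and tested at 0.00001–256 μg/ml. Control strain: C. difficile ATCC 70005. Isolates were typed by HindIII REA.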

Clostridioides difficile [2] = experiment: Antimicrobial activity against Clostridium difficile isolate 42 by agar dilution method
Outline: as §1, with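 “dilution method” for “dilution”, “(pH 7.4)” for “pH 7.4”, “μg/ml.” for “μg/ml. Control strain:”, “[…] served as control.” for “70005.”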

Clostridioides difficile [3] = experiment: Antimicrobial activity against rifaximin-resistant Clostridium difficile isolate 24 expressing RpoB H502N and R505K mutants by agar dilution method
Outline: (§2)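 MICs were found by the CLSI reference agar dilution method for anaerobes, with endpoints read per M11-A7 and C. difficile […] as control. Rifaximin was dissolved in methanol, diluted in 0.1 M phosphate buffer pH 7.4 with 0.45% SDS, and tested at 0.0009–256 μg/ml. Rifampin was dissolved in methanol, diluted in water, and tested at 0.00001–256 μg/ml.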

Clostridioides difficile [4] = experiment: Antimicrobial activity against rifaximin-resistant Clostridium difficile isolate 68 expressing RpoB H502Y mutant by agar dilution method; outline: as §2
Clostridioides difficile [5] = experiment: Antimicrobial activity against Clostridium difficile isolate 57 by Etest
Outline: (§3)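 Rifampin Etest strips were run on brucella blood agar following the manufacturer's instructions to give an MIC. Clinical isolates were typed by HindIII REA.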

Clostridioides difficile [6] = experiment: Antimicrobial activity against Clostridium difficile isolate 5 by agar dilution method
Outline: as §1, with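 “dilution method” for “dilution”, “(pH 7.4)” for “pH 7.4”, “μg/ml.” for “μg/ml. Control strain:”, “[…] served as control.” for “70005.”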

Clostridioides difficile [7] = experiment: Antimicrobial activity against Clostridium difficile isolate 13 by Etest
Outline: (§4)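 Rifampin MIC by Etest strip on brucella blood agar, run per the strip maker's instructions. Isolates were HindIII REA-typed clinical C. difficile.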

Clostridioides difficile [8] = experiment: Antimicrobial activity against Clostridium difficile isolate 62 by agar dilution method; outline: as §1
Clostridioides difficile [9] = experiment: Antimicrobial activity against rifaximin-resistant Clostridium difficile isolate 67 expressing RpoB H502N and R505K mutants by Etest
Outline: (§5)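 Rifampin Etest on clinical C. difficile isolates typed by HindIII REA, run per the strip manufacturer's instructions on brucella blood agar, with the MIC read from the strip.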

Clostridioides difficile [10] = experiment: Antimicrobial activity against Clostridium difficile isolate 19 by Etest; outline: as §4
Clostridioides difficile [11] = experiment: Antimicrobial activity against rifaximin-resistant Clostridium difficile isolate 65 expressing RpoB H502N and R505K mutants by agar dilution method; outline: as §2
Clostridioides difficile [12] = experiment: Antimicrobial activity against rifaximin-resistant Clostridium difficile isolate 65 expressing RpoB H502N and R505K mutants by Etest; outline: as §5
Clostridioides difficile [13] = experiment: Antimicrobial activity against Clostridium difficile isolate 37 by agar dilution method
Outline: (§6)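 MIC by CLSI reference agar dilution for anaerobes, with endpoints read per M11-A7 and C. difficile […] as control. Rifaximin was dissolved in methanol, diluted in 0.1 M phosphate buffer pH 7.4 plus 0.45% SDS, and tested at 0.0009–256 μg/ml. Rifampin was dissolved in methanol, diluted in water, and tested at 0.00001–256 μg/ml.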

Clostridioides difficile [14] = experiment: Antimicrobial activity against Clostridium difficile isolate 43 by agar dilution method
Outline: as §1, with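 “dilution method” for “dilution”, “(pH 7.4)” for “pH 7.4”, “μg/ml.” for “μg/ml. Control strain:”, “[…] served as control.” for “70005.”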

Clostridioides difficile [15] = experiment: Antimicrobial activity against Clostridium difficile isolate 71 by agar dilution method; outline: as §1
Clostridioides difficile [16] = experiment: Antimicrobial activity against Clostridium difficile isolate 51 by agar dilution method
Outline: as §1, with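 “dilution method” for “dilution”, “(pH 7.4)” for “pH 7.4”, “μg/ml.” for “μg/ml. Control strain:”, “[…] served as control.” for “70005.”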

Clostridioides difficile [17] = experiment: Antimicrobial activity against Clostridium difficile isolate 80 by agar dilution method; outline: as §1
Clostridioides difficile [18] = experiment: Antimicrobial activity against rifaximin-resistant Clostridium difficile isolate 66 expressing RpoB D492N and R505K mutants by agar dilution method; outline: as §2
Clostridioides difficile [19] = experiment: Antimicrobial activity against Clostridium difficile isolate 29 by agar dilution method; outline: as §6
Clostridioides difficile [20] = experiment: Antimicrobial activity against Clostridium difficile isolate 70 by Etest
Outline: (§7)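 Rifampin MIC by Etest on brucella blood agar, run per the strip manufacturer's instructions, against clinical isolates typed by HindIII REA.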

Clostridioides difficile [21] = experiment: Antimicrobial activity against Clostridium difficile isolate 53 by agar dilution method
Outline: as §1, with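 “dilution method” for “dilution”, “(pH 7.4)” for “pH 7.4”, “μg/ml.” for “μg/ml. Control strain:”, “[…] served as control.” for “70005.”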

Clostridioides difficile [22] = experiment: Antimicrobial activity against Clostridium difficile isolate 73 by Etest; outline: as §7
Clostridioides difficile [23] = experiment: Antimicrobial activity against Clostridium difficile isolate 73 by agar dilution method; outline: as §1
Clostridioides difficile [24] = experiment: Antimicrobial activity against Clostridium difficile isolate 69 by Etest; outline: as §7
Clostridioides difficile [25] = experiment: Antimicrobial activity against rifaximin-resistant Clostridium difficile isolate 18 expressing RpoB R505K mutant by agar dilution method; outline: as §2
Clostridioides difficile [26] = experiment: Antimicrobial activity against Clostridium difficile isolate 57 by agar dilution method
Outline: as §1, with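 “dilution method” for “dilution”, “(pH 7.4)” for “pH 7.4”, “μg/ml.” for “μg/ml. Control strain:”, “[…] served as control.” for “70005.”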

Clostridioides difficile [27] = experiment: Antimicrobial activity against Clostridium difficile isolate 71 by Etest; outline: as §7
Clostridioides difficile [28] = experiment: Antimicrobial activity against Clostridium difficile isolate 51 by Etest; outline: as §3
Clostridioides difficile [29] = experiment: Antimicrobial activity against Clostridium difficile isolate 62 by Etest; outline: as §3
Clostridioides difficile [30] = experiment: Antimicrobial activity against rifaximin-resistant Clostridium difficile isolate 50 expressing RpoB R505K mutant by Etest; outline: as §5
Clostridioides difficile [31] = experiment: Antimicrobial activity against Clostridium difficile isolate 49 by agar dilution method
Outline: as §1, with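 “dilution method” for “dilution”, “(pH 7.4)” for “pH 7.4”, “μg/ml.” for “μg/ml. Control strain:”, “[…] served as control.” for “70005.”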

Clostridioides difficile [32] = experiment: Antimicrobial activity against rifaximin-resistant Clostridium difficile isolate 64 expressing RpoB H502R mutant by Etest; outline: as §5
Clostridioides difficile [33] = experiment: Antimicrobial activity against Clostridium difficile isolate 52 by Etest; outline: as §3
Clostridioides difficile [34] = experiment: Antimicrobial activity against Clostridium difficile isolate 63 by Etest; outline: as §7
Clostridioides difficile [35] = experiment: Antimicrobial activity against Clostridium difficile isolate 76 by agar dilution method; outline: as §1
Clostridioides difficile [36] = experiment: Antimicrobial activity against Clostridium difficile isolate 59 by Etest; outline: as §3
Clostridioides difficile [37] = experiment: Antimicrobial activity against Clostridium difficile isolate 11 by Etest; outline: as §4
Clostridioides difficile [38] = experiment: Antimicrobial activity against Clostridium difficile isolate 60 by agar dilution method
Outline: as §1, with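 “dilution method” for “dilution”, “(pH 7.4)” for “pH 7.4”, “μg/ml.” for “μg/ml. Control strain:”, “[…] served as control.” for “70005.”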

Clostridioides difficile [39] = experiment: Antimicrobial activity against Clostridium difficile isolate 60 by Etest; outline: as §3
Clostridioides difficile [40] = experiment: Antimicrobial activity against Clostridium difficile isolate 15 by Etest; outline: as §4
Clostridioides difficile [41] = experiment: Antimicrobial activity against rifaximin-resistant Clostridium difficile isolate 50 expressing RpoB R505K mutant by agar dilution method; outline: as §2
Clostridioides difficile [42] = experiment: Antimicrobial activity against rifaximin-resistant Clostridium difficile isolate 17 expressing RpoB H502N and I548M mutants by Etest; outline: as §5
Clostridioides difficile [43] = experiment: Antimicrobial activity against Clostridium difficile isolate 7 by Etest; outline: as §7
Clostridioides difficile [44] = experiment: Antimicrobial activity against rifaximin-resistant Clostridium difficile isolate 22 expressing RpoB H502N and R505K mutants by Etest; outline: as §5
Clostridioides difficile [45] = experiment: Antimicrobial activity against Clostridium difficile isolate 14 by Etest; outline: as §4
Clostridioides difficile [46] = experiment: Antimicrobial activity against Clostridium difficile isolate 74 by agar dilution method; outline: as §1
Clostridioides difficile [47] = experiment: Antimicrobial activity against Clostridium difficile isolate 36 by Etest; outline: as §4
Clostridioides difficile [48] = experiment: Antimicrobial activity against Clostridium difficile isolate 9 by agar dilution method; outline: as §1

## CO[C@H]1/C=C/O[C@@]2(C)Oc3c(C)c(O)c4c(O)c(c(/C=N/N5CCN(C)CC5)c(O)c4c3C2=O)NC(=O)/C(C)=C\C=C\[C@H](C)[C@H](O)[C@@H](C)[C@@H](O)[C@@H](C)[C@H](OC(C)=O)[C@@H]1C [RIFAMPIN]
Clostridioides difficile [1]
  MIC: 0.06 ng/mL (≈ 0.0729 nM)
Clostridioides difficile [2]
  MIC: 0.9 ng/mL (≈ 1.09 nM)
Clostridioides difficile [3]
  MIC: > 256000 ng/mL
Clostridioides difficile [4]
  MIC: > 256000 ng/mL
Clostridioides difficile [5]
  MIC: < 2 ng/mL
Clostridioides difficile [6]
  MIC: 0.06 ng/mL (≈ 0.0729 nM)
Clostridioides difficile [7]
  MIC: < 2 ng/mL
Clostridioides difficile [8]
  MIC: 0.9 ng/mL (≈ 1.09 nM)
Clostridioides difficile [9]
  MIC: > 32000 ng/mL
Clostridioides difficile [10]
  MIC: < 2 ng/mL
Clostridioides difficile [11]
  MIC: > 256000 ng/mL
Clostridioides difficile [12]
  MIC: > 32000 ng/mL
Clostridioides difficile [13]
  MIC: 0.4 ng/mL (≈ 0.486 nM)
Clostridioides difficile [14]
  MIC: 0.4 ng/mL (≈ 0.486 nM)
Clostridioides difficile [15]
  MIC: 0.06 ng/mL (≈ 0.0729 nM)
Clostridioides difficile [16]
  MIC: 0.9 ng/mL (≈ 1.09 nM)
Clostridioides difficile [17]
  MIC: 0.06 ng/mL (≈ 0.0729 nM)
Clostridioides difficile [18]
  MIC: > 256000 ng/mL
Clostridioides difficile [19]
  MIC: 0.9 ng/mL (≈ 1.09 nM)
Clostridioides difficile [20]
  MIC: < 2 ng/mL
Clostridioides difficile [21]
  MIC: 1.9 ng/mL (≈ 2.31 nM)
Clostridioides difficile [22]
  MIC: < 2 ng/mL
Clostridioides difficile [23]
  MIC: 0.06 ng/mL (≈ 0.0729 nM)
Clostridioides difficile [24]
  MIC: < 2 ng/mL
Clostridioides difficile [25]
  MIC: 128000 ng/mL (≈ 156000 nM)
Clostridioides difficile [26]
  MIC: 0.9 ng/mL (≈ 1.09 nM)
Clostridioides difficile [27]
  MIC: < 2 ng/mL
Clostridioides difficile [28]
  MIC: < 2 ng/mL
Clostridioides difficile [29]
  MIC: < 2 ng/mL
Clostridioides difficile [30]
  MIC: > 32000 ng/mL
Clostridioides difficile [31]
  MIC: 0.9 ng/mL (≈ 1.09 nM)
Clostridioides difficile [32]
  MIC: > 32000 ng/mL
Clostridioides difficile [33]
  MIC: < 2 ng/mL
Clostridioides difficile [34]
  MIC: < 2 ng/mL
Clostridioides difficile [35]
  MIC: 0.06 ng/mL (≈ 0.0729 nM)
Clostridioides difficile [36]
  MIC: < 2 ng/mL
Clostridioides difficile [37]
  MIC: < 2 ng/mL
Clostridioides difficile [38]
  MIC: 0.9 ng/mL (≈ 1.09 nM)
Clostridioides difficile [39]
  MIC: < 2 ng/mL
Clostridioides difficile [40]
  MIC: < 2 ng/mL
Clostridioides difficile [41]
  MIC: 128000 ng/mL (≈ 156000 nM)
Clostridioides difficile [42]
  MIC: > 32000 ng/mL
Clostridioides difficile [43]
  MIC: < 2 ng/mL
Clostridioides difficile [44]
  MIC: > 32000 ng/mL
Clostridioides difficile [45]
  MIC: < 2 ng/mL
Clostridioides difficile [46]
  MIC: 0.06 ng/mL (≈ 0.0729 nM)
Clostridioides difficile [47]
  MIC: < 2 ng/mL
Clostridioides difficile [48]
  MIC: 0.06 ng/mL (≈ 0.0729 nM)
